What was measured:
Mus musculus [1] = species: Mus musculus; assay: Ear thickness increase measured at 48 hr after challenge in group II on Day 10; type: functional
In short: (§1)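 Female BALB/c mice aged 6–7 weeks, 8 per group. On day 0 each mouse was pretreated epicutaneously on the shaved abdomen with 15.6 mmol in acetone/olive oil 4:1 (100 μL). The same dose was given on day 4 to sensitize. On day 8 the dorsal right ear was challenged with 1.56 mmol in acetone:olive oil (25 μL). Ear thickness was read by micrometer on days 9–12, and the increase taken at 48 h after challenge.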

Mus musculus [2] = species: Mus musculus; assay: Ear thickness increase measured at 48 hr after challenge in group III on Day 10; type: functional; in short: as §1
Mus musculus [3] = species: Mus musculus; assay: Increase in ear thickness was determined in mice after 48 hr of application of compound at a concentration of 1.56 mmol to right ear; type: functional
In short: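 Cross-reaction test in female BALB/c mice aged 6–7 weeks. Mice were sensitized on day 0 on the shaved lower abdomen with 15.6 mmol in acetone/olive oil 4:1 (100 μL). Four days later groups of 8 were challenged on the dorsal right ear with 1.56 mmol (25 μL). Ear thickness was measured by micrometer, and the increase taken at 48 h after challenge.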

Mus musculus [4] = species: Mus musculus; assay: A challenge dose of 1.56 mmol (25 uL) was applied to right ear in group II; type: functional; in short: as §1
Mus musculus [5] = species: Mus musculus; assay: A challenge dose of 1.56 mmol (25 uL) was applied to right ear in group III on Day 8; type: functional; in short: as §1
Mus musculus [6] = species: Mus musculus; assay: Mice was pretreated with 15.6 mmol (100 uL) on shaved abdomen in group II on Day 0
Mus musculus [7] = species: Mus musculus; assay: Mice was sensitized with 15.6 mmol (100 uL) on shaved abdomen in group II on Day 4
Mus musculus [8] = species: Mus musculus; assay: Mice was pretreated with 15.6 mmol (100 uL) on shaved abdomen in group III on Day 0
Mus musculus [9] = species: Mus musculus; assay: Mice was sensitized with 15.6 mmol (100 uL) on shaved abdomen in group III on Day 4

SMILES | Ear thickness (Mus musculus [1]) | Ear thickness (Mus musculus [2]) | Ear thickness (Mus musculus [3]) | Tolerance (Mus musculus [4]) | Tolerance (Mus musculus [5]) | Tolerance (Mus musculus [6]) | Tolerance (Mus musculus [7]) | Tolerance (Mus musculus [8]) | Tolerance (Mus musculus [9])
Oc1cccc(CCCCCCCCCCCC(F)(F)C(F)(F)C(F)(F)C(F)(F)F)c1O | 26 µm | 15 µm | 162 µm | 10 | 9 | 9 | 10 | 9 | 9
CCCCCCCCCCCCCCCc1cccc(O)c1O | – | – | 68.5 µm | – | – | – | – | – | –
Oc1cccc(CCCCCC(F)(F)C(F)(F)C(F)(F)C(F)(F)C(F)(F)C(F)(F)F)c1O | – | – | 142 µm | – | – | – | – | – | –
